This is an account of results in ChEMBL document CHEMBL1123134, “Diterpenoid sweeteners. Synthesis and sensory evaluation of stevioside analogues with improved organoleptic properties” (1985).

Assay type in all cases: functional
Test [1] is filed under the species Homo sapiens. Kind of test: Sensory evaluation was done for sweetness at a concentration of 534 p.p.m. against compound potency calculated on weight basis. The gist of the method:
(§1)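 Sweetness tasted in solutions held near pH ~7, so carboxylic acids are ionized. Potency is reported two ways: on a weight basis (Pw) and on a molar basis (Pm).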

For test [2], the species on record is Homo sapiens. As to the kind of experiment: Sensory evaluation was done at a concentration of 534 p.p.m. against other properties. A digest of the protocol:
(§2)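 Aqueous sample solutions were tasted at about pH 7, so carboxylic acids were in ionized form.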

The species entered for test [3] is Homo sapiens. Kind of test: Sensory evaluation was done at a concentration of 534 p.p.m. against property of bitterness. A digest of the protocol:
as §2

For test [4], the species on record is Homo sapiens. As to the kind of experiment: Sensory evaluation was done for sweetness at a concentration of 534 p.p.m. against sample intensity relative to 10% sucrose. The gist of the method: as §1
Test [5] is filed under the species Homo sapiens. As to the kind of experiment: Sensory evaluation was done at a concentration of 534 p.p.m. against property of sweetness. The gist of the method:
as §2

For test [6], the species on record is Homo sapiens. As to the kind of experiment: Sensory evaluation was done for sweetness at a concentration of 534 p.p.m. against compound potency calculated on a molar basis. A digest of the protocol:
as §1

The species entered for test [7] is Homo sapiens. Kind of test: Sensory evaluation was done for sweetness at a concentration of 631 p.p.m. against compound potency calculated on weight basis. The gist of the method:
as §1

For test [8], the species on record is Homo sapiens. Kind of test: Sensory evaluation was done at a concentration of 631 p.p.m. against property of sweetness. A digest of the protocol: as §2
The species entered for test [9] is Homo sapiens. As to the kind of experiment: Sensory evaluation was done for sweetness at a concentration of 631 p.p.m. against compound potency calculated on a molar basis. The gist of the method: as §1
The species named for test [10] is Homo sapiens. As to the kind of experiment: Sensory evaluation was done at a concentration of 631 p.p.m. against property of bitterness. A digest of the protocol:
as §2

For test [11], the species on record is Homo sapiens. Kind of test: Sensory evaluation was done for sweetness at a concentration of 631 p.p.m. against sample intensity relative to 10% sucrose. The gist of the method: as §1
The species named for test [12] is Homo sapiens. Kind of test: Sensory evaluation was done at a concentration of 631 p.p.m. against other properties. The gist of the method:
as §2

The species named for test [13] is Homo sapiens. As to the kind of experiment: Sensory evaluation was done at a concentration of 3000 p.p.m. against other properties. The gist of the method: (§3)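 Sensory evaluation of the samples in solution at pH ~7, where carboxylic acids are ionized.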
The species entered for test [14] is Homo sapiens. As to the kind of experiment: Sensory evaluation was done at a concentration of 3000 p.p.m. against property of bitterness. A digest of the protocol: as §3
The species entered for test [15] is Homo sapiens. Kind of test: Sensory evaluation was done at a concentration of 3000 p.p.m. against property of sweetness. A digest of the protocol:
as §3

For test [16], the species on record is Homo sapiens. As to the kind of experiment: Sensory evaluation was done for sweetness at a concentration of 3000 p.p.m. against sample intensity relative to 10% sucrose. The gist of the method:
as §3

The species entered for test [17] is Homo sapiens. As to the kind of experiment: Sensory evaluation was done for sweetness at a concentration of 3000 p.p.m. against compound potency calculated on weight basis. The gist of the method:
as §3

The species named for test [18] is Homo sapiens. Kind of test: Sensory evaluation was done for sweetness at a concentration of 3000 p.p.m. against compound potency calculated on a molar basis. A digest of the protocol:
as §3

Test [19] is filed under the species Homo sapiens. As to the kind of experiment: Sensory evaluation was done for sweetness at a concentration of 550 p.p.m. against compound potency calculated on weight basis. A digest of the protocol:
as §1

For test [20], the species on record is Homo sapiens. Kind of test: Sensory evaluation was done for sweetness at a concentration of 550 p.p.m. against sample intensity relative to 10% sucrose. A digest of the protocol: as §1
Test [21] is filed under the species Homo sapiens. As to the kind of experiment: Sensory evaluation was done at a concentration of 550 p.p.m. against property of bitterness. A digest of the protocol:
as §2

Test [22] is filed under the species Homo sapiens. As to the kind of experiment: Sensory evaluation was done for sweetness at a concentration of 550 p.p.m. against compound potency calculated on a molar basis. A digest of the protocol: as §1
For test [23], the species on record is Homo sapiens. Kind of test: Sensory evaluation was done at a concentration of 550 p.p.m. against property of sweetness. A digest of the protocol:
as §2

Test [24] is filed under the species Homo sapiens. Kind of test: Sensory evaluation was done at a concentration of 550 p.p.m. against other properties. The gist of the method: as §2
The species entered for test [25] is Homo sapiens. As to the kind of experiment: Sensory evaluation was done at a concentration of 650 p.p.m. against property of bitterness. The gist of the method: as §2
Test [26] is filed under the species Homo sapiens. As to the kind of experiment: Sensory evaluation was done for sweetness at a concentration of 650 p.p.m. against compound potency calculated on a molar basis. A digest of the protocol:
as §1

Test [27] is filed under the species Homo sapiens. Kind of test: Sensory evaluation was done at a concentration of 650 p.p.m. against other properties. The gist of the method: as §2
For test [28], the species on record is Homo sapiens. As to the kind of experiment: Sensory evaluation was done for sweetness at a concentration of 650 p.p.m. against compound potency calculated on weight basis. A digest of the protocol: as §1
Test [29] is filed under the species Homo sapiens. Kind of test: Sensory evaluation was done for sweetness at a concentration of 650 p.p.m. against sample intensity relative to 10% sucrose. The gist of the method:
as §1

Test [30] is filed under the species Homo sapiens. As to the kind of experiment: Sensory evaluation was done at a concentration of 650 p.p.m. against property of sweetness. A digest of the protocol: as §2
The species named for test [31] is Homo sapiens. Kind of test: Sensory evaluation was done for sweetness at a concentration of 615 p.p.m. against sample intensity relative to 10% sucrose. The gist of the method: as §1
The species entered for test [32] is Homo sapiens. As to the kind of experiment: Sensory evaluation was done for sweetness at a concentration of 615 p.p.m. against compound potency calculated on weight basis. A digest of the protocol: as §1
For test [33], the species on record is Homo sapiens. Kind of test: Sensory evaluation was done at a concentration of 615 p.p.m. against property of sweetness. The gist of the method: as §2
The species named for test [34] is Homo sapiens. As to the kind of experiment: Sensory evaluation was done at a concentration of 615 p.p.m. against other properties. The gist of the method: as §2
The species entered for test [35] is Homo sapiens. As to the kind of experiment: Sensory evaluation was done at a concentration of 615 p.p.m. against property of bitterness. A digest of the protocol: as §2
Test [36] is filed under the species Homo sapiens. As to the kind of experiment: Sensory evaluation was done for sweetness at a concentration of 615 p.p.m. against compound potency calculated on a molar basis. A digest of the protocol: as §1

With `C=C1C[C@@]23CC[C@H]4[C@@](C)(CCC[C@@]4(C)C(=O)OCCCS(=O)(=O)[O-])[C@@H]2CC[C@]1(O[C@H]1O[C@H](CO)[C@@H](O)[C@H](O)[C@H]1O[C@@H]1O[C@H](CO)[C@@H](O)[C@H](O)[C@H]1O)C3.[Na+]`, the Pw in the test filed under Homo sapiens [1] is recorded as 160. The Sensory evaluation in the test listed under Homo sapiens [2] is given as 4; in the test filed under Homo sapiens [3], 4; in the test filed under Homo sapiens [5], 92. In addition, the Ip in the test listed under Homo sapiens [4] is on record as 0.8. For the same molecule, the Pm in the test listed under Homo sapiens [6] was 360.
On to `C=C1C[C@@]23CC[C@H]4[C@@](C)(CCC[C@@]4(C)C(=O)OCCC(S(=O)(=O)[O-])S(=O)(=O)[O-])[C@@H]2CC[C@]1(O[C@H]1O[C@H](CO)[C@@H](O)[C@H](O)[C@H]1O[C@@H]1O[C@H](CO)[C@@H](O)[C@H](O)[C@H]1O)C3.[Na+].[Na+]`, for which the Pw in the test filed under Homo sapiens [7] is listed as 120. The Sensory evaluation in the test listed under Homo sapiens [8] turned out to be 96; in the test listed under Homo sapiens [10], 0; in the test listed under Homo sapiens [12], 4. For the same molecule, in the test listed under Homo sapiens [9], the Pm is given as 310. Further, the Ip in the test filed under Homo sapiens [11] is 0.8.
As to `CC12CC[C@](C)(C(=O)O)CC1C1=CC(=O)[C@@H]3[C@@]4(C)CC[C@H](O[C@H]5O[C@H](C(=O)O)[C@@H](O)[C@H](O)[C@H]5O[C@@H]5O[C@H](C(=O)O)[C@@H](O)[C@H](O)[C@H]5O)C(C)(C)[C@@H]4CC[C@@]3(C)[C@]1(C)CC2.N` (stereo partly specified), the Sensory evaluation stood at 13 in the test listed under Homo sapiens [13], 3 in the test listed under Homo sapiens [14] and 84 in the test filed under Homo sapiens [15]. The Ip in the test listed under Homo sapiens [16] was 1. Also, in the test listed under Homo sapiens [17], the Pw is listed as 33. Further, the Pm in the test filed under Homo sapiens [18] is listed as 90.
Regarding `C=C1C[C@@]23CC[C@H]4[C@@](C)(CCC[C@@]4(C)C(=O)OC(CCC(=O)[O-])C(=O)O)[C@@H]2CC[C@]1(O[C@@H]1O[C@@H](CO)[C@@H](O)[C@H](O)[C@@H]1O[C@@H]1O[C@@H](CO)[C@@H](O)[C@H](O)[C@@H]1O)C3.[Na+]` (stereo partly specified), in the test filed under Homo sapiens [19], the Pw is 160. In the test listed under Homo sapiens [20], the Ip is recorded as 0.9. The Sensory evaluation was determined as 2 in the test listed under Homo sapiens [21], 84 in the test listed under Homo sapiens [23] and 10 in the test listed under Homo sapiens [24]. In the test listed under Homo sapiens [22], the Pm was 380.
Regarding `C=C1C[C@@]23CC[C@H]4[C@@](C)(CCC[C@@]4(C)C(=O)OCCCCS(=O)(=O)[O-])[C@@H]2CC[C@]1(O[C@@H]1O[C@@H](CO)[C@@H](O)[C@H](O)[C@@H]1O[C@@H]1O[C@@H](CO)[C@@H](O)[C@H](O)[C@@H]1O)C3.[Na+]`, the Sensory evaluation was 17 in the test filed under Homo sapiens [25], 4 in the test filed under Homo sapiens [27] and 79 in the test listed under Homo sapiens [30]. Further, the Pm in the test listed under Homo sapiens [26] was 290. For the same molecule, the Pw in the test filed under Homo sapiens [28] is 120. The molecule also showed an Ip in the test filed under Homo sapiens [29] of 0.8.
`C=C1C[C@@]23CC[C@H]4[C@@](C)(CCC[C@@]4(C)C(=O)OCCC(N)C(=O)O)[C@@H]2CC[C@]1(O[C@@H]1O[C@@H](CO)[C@@H](O)[C@H](O)[C@@H]1O[C@@H]1O[C@@H](CO)[C@@H](O)[C@H](O)[C@@H]1O)C3` (stereo partly specified): the Ip in the test listed under Homo sapiens [31] is 1.2. Also, the Pw in the test filed under Homo sapiens [32] is recorded as 200. The Sensory evaluation in the test filed under Homo sapiens [33] is 60; in the test listed under Homo sapiens [34] it was 5; in the test filed under Homo sapiens [35] it was 35. In addition, in the test filed under Homo sapiens [36], the Pm was 420.
